In article PMC12926890 (Molecular pharmaceutics, 2024):

Key:
Type in all cases: cell-based, human
hCMEC/D3 monolayers [1] = assay: F-Aβ42 intracellular accumulation by confocal microscopy; conditions: 1 μM SB203580 30 min, then 60 min with 1 μM F-Aβ42
In short: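 Monolayers were grown on collagen-coated 8-well chambered slides, cultured 5−7 days at 37 °C and 5% CO₂, then held in 1% serum medium overnight. They received 1 μM p38 inhibitor for 30 min, then 1 μM FITC-Aβ₄₂ for 60 min. Cells were washed three times with ice-cold PBS, fixed in 4% paraformaldehyde for 20 min at room temperature, and DAPI-stained (300 nM, 10 min). They were then mounted and imaged by confocal SIM super-resolution.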

hCMEC/D3 monolayers [2] = assay: F-Aβ42 cellular uptake by flow cytometry; conditions: 1 μM SB203580 30 min, then 60 min with 1 μM F-Aβ42
In short: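 hCMEC/D3 monolayers grown on collagen-coated 6-well plates, seeded at about 25,000 cells/cm², cultured 5−7 days at 37 °C and 5% CO₂ to confluency, then moved to 1% serum medium the day before. Cells were pretreated 30 min with 1 μM p38 inhibitor, then exposed 60 min to 1 μM FITC-Aβ₄₂. Read-out was the median fluorescence intensity of the cell population by flow cytometry, compared by unpaired two-tailed t test.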

p38 MAPK = assay: RPPA proteomics assay of p38 phosphorylation; conditions: BBB endothelial (hCMEC/D3) cells exposed to Aβ42

| Compound | fluorescent intensity of F-Aβ42 in the cytoplasm (confocal microscopy) (hCMEC/D3 monolayers [1]) | F-Aβ42 uptake by hCMEC/D3 cells (flow cytometry, MFI) (hCMEC/D3 monolayers [2]) | p38 MAPK kinase activation (RPPA) (p38 MAPK) |
| --- | --- | --- | --- |
| C[S+]([O-])c1ccc(-c2nc(-c3ccncc3)c(-c3ccc(F)cc3)[nH]2)cc1 (stereo not drawn) [SB203580] | substantial reduction | significantly reduced |  |
| Aβ42: unlabeled amyloid-β 42 peptide custom synthesized by AAPPTec |  |  | significantly activated |
